“And” between values parts separate entries of the source, which are not always exact repeats. Identical values can stand only once. Like-named read-outs stand apart in the source and are kept apart here.
Columns and labels:
[1] = cited from earlier work
[2] = no reference given, cited from earlier work
[3] = type: in vivo, human
In short: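 Three-period crossover in 18 healthy males aged 18–45 y with a 14-day washout. Dosing was fasted, or within 30 min of starting a high-fat/high-calorie or low-fat meal, with 240 mL water and no food for ≥4 h. EDTA plasma was sampled 0–168 h and assayed by LC-MS/MS (MRM, d6 internal standard). NCA gave parameters; log-transformed values were fitted by mixed-effects model for geometric mean ratios with 90% CI.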

Safety evaluation = type: in vivo, human; conditions: single oral 300 mg
In short: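 Each of the three dosing periods had 8 days of post-dose follow-up. Monitoring covered physical examination, vital signs, 12-lead ECG, haematology, urinalysis, biochemistry, coagulation and adverse events. Vital signs and ECG were taken within 1 h pre-dose, at 3 h ±30 min post-dose, and daily at other visits. Adverse events were graded by NCI CTCAE v5.0. All 18 dosed subjects formed the safety set.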

[4] = test system: c-Met-dependent non-small cell lung cancer (NSCLC) and other tumor models; conditions: SCC244 at 10 mg/kg; cited from earlier work
[5] = single oral 300 mg, fasting, n=18
[6] = single oral 300 mg, high-fat meal, n=17
[7] = single oral 300 mg, low-fat meal, n=18
[8] = single oral 300 mg, n=17, bioavailability analysis set

SMILES: C[C@@H](Oc1cc(-c2cnn(C3CCNCC3)c2)cnc1N)c1c(Cl)ccc(F)c1Cl [crizotinib]
- Effect of food on bioavailability [1]: unaffected by food

SMILES: COc1cc2c(Nc3ccc(Br)cc3F)ncnc2cc1OCC1CCN(C)CC1 [vandetanib]
- Effect of food on bioavailability [1]: unaffected by food

SMILES: CNC(=O)c1cc(Oc2ccc(NC(=O)Nc3ccc(Cl)c(C(F)(F)F)c3)c(F)c2)ccn1 [regorafenib]
- Bioavailability increase with a high-fat meal [1]: 48%
- Bioavailability increase with a low-fat meal [1]: 36%

SMILES: CS(=O)(=O)CCNCc1ccc(-c2ccc3ncnc(Nc4ccc(OCc5cccc(F)c5)c(Cl)c4)c3c2)o1 [Lapatinib]
- Bioavailability increase with a high-fat meal [1]: 161%
- Bioavailability increase with a low-fat meal [1]: 80%

SMILES: CCCS(=O)(=O)Nc1ccc(F)c(C(=O)c2c[nH]c3ncc(-c4ccc(Cl)cc4)cc23)c1F [vemurafenib]
- Effect of high-fat meal (increase) ([1]; 960mg single dose): 3.7 fold

SMILES: Cn1cc(-c2cnc3cnn(S(=O)(=O)c4cnc5ccc(-c6cnn(C)c6)cn45)c3c2)cn1 [SCC244]
- Solubility in water [2]: practically insoluble in water
- Biopharmaceutics Classification System (BCS) class ([2]; poor aqueous solubility but sufficient permeability): Class II
- Solubility versus pH ([2]; weak base drug): declines greatly when the pH is higher than 1.2
- Tmax ([3]; male, human, plasma, po, 300 mg): 4 h
- AUC(0-inf) ([3]; male, human, plasma, po, 300 mg, AUC0-inf (geometric mean), single oral 300 mg, fasting, n=17, bioavailability analysis set): 25.3 µg·h/mL
- AUC(0-inf) ([3]; male, human, plasma, po, 300 mg, AUC0-inf (geometric mean), single oral 300 mg, high-fat meal, n=17, bioavailability analysis set): 59.7 µg·h/mL
- AUC(0-inf) ([3]; male, human, plasma, po, 300 mg, AUC0-inf (geometric mean), single oral 300 mg, low-fat meal, n=17, bioavailability analysis set): 55.3 µg·h/mL
- AUC(0-inf) ([3]; male, human, plasma, po, 300 mg, AUC0-inf, mean (SD), single oral 300 mg, fasting, n=18): 27.7 µg·h/mL
- AUC(0-inf) ([3]; male, human, plasma, po, 300 mg, AUC0-inf, mean (SD), single oral 300 mg, high-fat meal, n=17): 65.1 µg·h/mL
- AUC(0-inf) ([3]; male, human, plasma, po, 300 mg, AUC0-inf, mean (SD), single oral 300 mg, low-fat meal, n=18): 60.5 µg·h/mL
- AUC(0-t) ([3]; male, human, plasma, po, 300 mg, AUC0-t (geometric mean), single oral 300 mg, fasting, n=17, bioavailability analysis set): 24.8 µg·h/mL
- AUC(0-t) ([3]; male, human, plasma, po, 300 mg, AUC0-t (geometric mean), single oral 300 mg, high-fat meal, n=17, bioavailability analysis set): 58.9 µg·h/mL
- AUC(0-t) ([3]; male, human, plasma, po, 300 mg, AUC0-t (geometric mean), single oral 300 mg, low-fat meal, n=17, bioavailability analysis set): 54.3 µg·h/mL
- AUC(0-t) ([3]; male, human, plasma, po, 300 mg, AUC0-t, mean (SD), single oral 300 mg, fasting, n=18): 27.2 µg·h/mL
- AUC(0-t) ([3]; male, human, plasma, po, 300 mg, AUC0-t, mean (SD), single oral 300 mg, high-fat meal, n=17): 64.1 µg·h/mL
- AUC(0-t) ([3]; male, human, plasma, po, 300 mg, AUC0-t, mean (SD), single oral 300 mg, low-fat meal, n=18): 59.6 µg·h/mL
- Cmax ([3]; male, human, plasma, po, 300 mg, Cmax (geometric mean), single oral 300 mg, fasting, n=17, bioavailability analysis set): 0.824 µg/mL
- Cmax ([3]; male, human, plasma, po, 300 mg, Cmax (geometric mean), single oral 300 mg, high-fat meal, n=17, bioavailability analysis set): 1.61 µg/mL
- Cmax ([3]; male, human, plasma, po, 300 mg, Cmax (geometric mean), single oral 300 mg, low-fat meal, n=17, bioavailability analysis set): 1.6 µg/mL
- Cmax ([3]; male, human, plasma, po, 300 mg, Cmax, mean (SD), single oral 300 mg, fasting, n=18): 0.869 µg/mL
- Cmax ([3]; male, human, plasma, po, 300 mg, Cmax, mean (SD), single oral 300 mg, high-fat meal, n=17): 1.73 µg/mL
- Cmax ([3]; male, human, plasma, po, 300 mg, Cmax, mean (SD), single oral 300 mg, low-fat meal, n=18): 1.75 µg/mL
- half-life ([3]; male, human, plasma, po, 300 mg, Mean t1/2 under different meal conditions, single oral 300 mg, low-fat meal, high-fat meal and fasted groups): 24.7 to 26.1 h
- half-life ([3]; male, human, plasma, po, 300 mg, t1/2, mean (SD), single oral 300 mg, fasting, n=18): 26.1 h
- half-life ([3]; male, human, plasma, po, 300 mg, t1/2, mean (SD), single oral 300 mg, high-fat meal, n=17): 24.7 h
- half-life ([3]; male, human, plasma, po, 300 mg, t1/2, mean (SD), single oral 300 mg, low-fat meal, n=18): 25.6 h
- %CV (AUC0-inf), inter-subject variability [3, 5]: 44.0%
- %CV (AUC0-t), inter-subject variability [3, 5]: 44.2%
- %CV (Cmax), inter-subject variability [3, 5]: 34.3%
- CL/F, mean (SD) [3, 5]: 12.8 (5.5) L/h
- %CV (AUC0-inf), inter-subject variability [3, 6]: 35.3%
- %CV (AUC0-t), inter-subject variability [3, 6]: 34.8%
- %CV (Cmax), inter-subject variability [3, 6]: 30.5%
- CL/F, mean (SD) [3, 6]: 5.7 L/h and 5.7 (4.2) L/h
- Tmax, median (range) [3, 6]: 4.0 (2.0–12.0) h
- %CV (AUC0-inf), inter-subject variability [3, 7]: 31.6%
- %CV (AUC0-t), inter-subject variability [3, 7]: 31.5%
- %CV (Cmax), inter-subject variability [3, 7]: 30.2%
- CL/F, mean (SD) [3, 7]: 6.3 L/h and 6.3 (5.8) L/h
- Tmax, median (range) [3, 7]: 4.0 (2.0–8.0) h
- AUC0-inf geometric mean ratio (90% CI) of high-fat meal vs fasting [3, 8]: 235.9% (207.5–268.3%)
- AUC0-inf geometric mean ratio (90% CI) of low-fat meal vs fasting [3, 8]: 218.3% (192.0–248.3%)
- AUC0-t geometric mean ratio (90% CI) of high-fat meal vs fasting [3, 8]: 237.4% (208.7–270.0%)
- AUC0-t geometric mean ratio (90% CI) of low-fat meal vs fasting [3, 8]: 219.2% (192.7–249.3%)
- Cmax geometric mean ratio (90% CI) of high-fat meal vs fasting [3, 8]: 194.8% (174.3–217.7%)
- Cmax geometric mean ratio (90% CI) of low-fat meal vs fasting [3, 8]: 194.6% (174.1–217.5%)
- Other tolerability assessments (laboratory parameters, vital signs, physical examination, 12-lead ECGs) (Safety evaluation; all meal conditions): No clinically significant abnormalities
- SAEs or AEs leading to permanent discontinuation (Safety evaluation; all meal conditions): No SAEs or AEs leading to permanent discontinuation were reported
- Incidence of AEs (subjects with any AE) (Safety evaluation; fasted, 12/18 subjects): 66.7%
- Incidence of AE blood fibrinogen decreased (Safety evaluation; fasting, n=18): 16.7% (3)
- Incidence of AE dizziness (Safety evaluation; fasting, n=18): 16.7% (3)
- Incidence of AE head discomfort (Safety evaluation; fasting, n=18): 5.6% (1)
- Incidence of AE headache (Safety evaluation; fasting, n=18): 27.8% (5)
- Incidence of AE protein urine presence (Safety evaluation; fasting, n=18): 16.7% (3)
- Incidence of AEs (subjects with any AE) (Safety evaluation; high-fat meal, 12/17 subjects): 70.6%
- Incidence of AE blood fibrinogen decreased (Safety evaluation; high-fat meal, n=17): 23.5% (4)
- Incidence of AE dizziness (Safety evaluation; high-fat meal, n=17): 0% (0)
- Incidence of AE head discomfort (Safety evaluation; high-fat meal, n=17): 11.8% (2)
- Incidence of AE headache (Safety evaluation; high-fat meal, n=17): 47.1% (8)
- Incidence of AE protein urine presence (Safety evaluation; high-fat meal, n=17): 0% (0)
- Subjects with a CTCAE grade 2 AE (headache); all other AEs grade 1 (Safety evaluation; low-fat meal): 1 subject
- Incidence of AEs (subjects with any AE) (Safety evaluation; low-fat meal, 15/18 subjects): 83.3%
- Incidence of AE blood fibrinogen decreased (Safety evaluation; low-fat meal, n=18): 27.8% (5)
- Incidence of AE dizziness (Safety evaluation; low-fat meal, n=18): 11.1% (2)
- Incidence of AE head discomfort (Safety evaluation; low-fat meal, n=18): 11.1% (2)
- Incidence of AE headache (Safety evaluation; low-fat meal, n=18): 44.4% (8)
- Incidence of AE protein urine presence (Safety evaluation; low-fat meal, n=18): 5.6% (1)
- Efficacy compared with capmatinib and crizotinib [4]: comparable with that of capmatinib at 15 mg/kg and crizotinib at 50 mg/kg
